Test results: ChEMBL document CHEMBL5724801, “EUbOPEN Chemogenomics Library - Multiplex” (2024)
“And” between values parts separate entries of the source, which are not always exact repeats. Identical values can stand only once.

Tested on: HEK-293T
Experiment: Multiplex assay against HEK293T
Assay type: toxicity, cell-based
Conditions: human
How it was run: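 Live cells carried four stains from seeding: Hoechst33342, BioTracker Green Microtubule Cytoskeleton Dye, MitoTracker Red and Annexin V Alexa Fluor 680. They were imaged on a CQ1 microscope at 37°C and 5% CO2 after compound addition. Using CellPathfinder machine-learning gating, cells were split into Hoechst high-intensity objects or normal cells, normal cells into healthy, pyknosed or fragmented nuclei, and pyknosed cells into mitotic or apoptotic; tubulin, mitochondrial-mass and membrane-permeability phenotypes are per cents of healthy-nucleus cells.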

[1] = 12 h, 1 µM, compound concentration 1 uM
[2] = 12 h, 10 µM, compound concentration 10 uM
[3] = 24 h, 1 µM, compound concentration 1 uM
[4] = 24 h, 10 µM, compound concentration 10 uM
[5] = 48 h, 1 µM, compound concentration 1 uM
[6] = 48 h, 10 µM, compound concentration 10 uM

SMILES: COCCNc1nc2ccc(C#CC3(O)CCCCC3)cc2n1-c1ccnc(N)n1
- Population Apoptotic (%) [1]: 9.87% and 12.26%
- Population Fragmented Nuclei (%) [1]: 1.33% and 5.34%
- Population Hoechst High Intensity Objects (%) [1]: 0%
- Population Membrane Permeable-Phenotype (%) [1]: 1.82% and 0%
- Population Mitotic Cells (%) [1]: 90.13% and 87.74%
- Population Normal (%) [1]: 100%
- Population Pyknosed Nuclei (%) [1]: 40.32% and 80.92%
- Total Cell Count [1]: 377 and 131
- Population Apoptotic (%) [2]: 17.15% and 7.53%
- Population Fragmented Nuclei (%) [2]: 0.29% and 2.41%
- Population Hoechst High Intensity Objects (%) [2]: 0%
- Population Membrane Permeable-Phenotype (%) [2]: 0%
- Population Mitotic Cells (%) [2]: 82.85% and 92.47%
- Population Normal (%) [2]: 100%
- Population Pyknosed Nuclei (%) [2]: 68.29% and 87.95%
- Population Tubulin-Different-Phenotype (%) [2]: 29.09% and 56.25%
- Total Cell Count [2]: 350 and 166
- Population Apoptotic (%) [3]: 11.24% and 8.33%
- Population Fragmented Nuclei (%) [3]: 1.68% and 2.99%
- Population Healthy Nuclei (%) [3]: 69.92% and 32.34%
- Population Hoechst High Intensity Objects (%) [3]: 0% and 0.6%
- Population Membrane Permeable-Phenotype (%) [3]: 2.88% and 1.85%
- Population Mitochondria Different-Phenotype (%) [3]: 12.5% and 16.67%
- Population Mitotic Cells (%) [3]: 88.76% and 91.67%
- Population Normal (%) [3]: 100% and 99.4%
- Population Pyknosed Nuclei (%) [3]: 28.4% and 64.67%
- Population Tubulin-Different-Phenotype (%) [3]: 6.49% and 5.56%
- Population Apoptotic (%) [4]: 30% and 31.16%
- Population Fragmented Nuclei (%) [4]: 0.22% and 1.23%
- Population Hoechst High Intensity Objects (%) [4]: 0.22% and 0%
- Population Membrane Permeable-Phenotype (%) [4]: 1% and 0%
- Population Mitochondria Different-Phenotype (%) [4]: 22.89% and 17.39%
- Population Mitotic Cells (%) [4]: 70% and 68.84%
- Population Normal (%) [4]: 99.78% and 100%
- Population Pyknosed Nuclei (%) [4]: 55.31% and 84.66%
- Population Tubulin-Different-Phenotype (%) [4]: 37.81% and 21.74%
- Total Cell Count [4]: 453 and 163
- Population Apoptotic (%) [5]: 6.04% and 14.1%
- Population Fragmented Nuclei (%) [5]: 1.77% and 1.97%
- Population Healthy Nuclei (%) [5]: 86.69% and 67.32%
- Population Hoechst High Intensity Objects (%) [5]: 0.06% and 0%
- Population Membrane Permeable-Phenotype (%) [5]: 6.87% and 2.34%
- Population Mitochondria Different-Phenotype (%) [5]: 9.94% and 24.56%
- Population Mitotic Cells (%) [5]: 93.96% and 85.9%
- Population Normal (%) [5]: 99.94% and 100%
- Population Pyknosed Nuclei (%) [5]: 11.53% and 30.71%
- Population Apoptotic (%) [6]: 18.78% and 26.09%
- Population Fragmented Nuclei (%) [6]: 0.76% and 2.91%
- Population Healthy Nuclei (%) [6]: 68.15% and 30.1%
- Population Hoechst High Intensity Objects (%) [6]: 0.25% and 0%
- Population Membrane Permeable-Phenotype (%) [6]: 2.79% and 1.61%
- Population Mitochondria Different-Phenotype (%) [6]: 59.96% and 58.06%
- Population Mitotic Cells (%) [6]: 81.22% and 73.91%
- Population Normal (%) [6]: 99.75% and 100%
- Population Pyknosed Nuclei (%) [6]: 31.09% and 66.99%

SMILES: CNc1nc(NCc2ncccn2)c2c(-c3ccc4ncccc4c3)c[nH]c2n1
- Population Apoptotic (%) [1]: 9.22% and 10.1%
- Population Fragmented Nuclei (%) [1]: 2.26% and 3.88%
- Population Hoechst High Intensity Objects (%) [1]: 0.25% and 0%
- Population Membrane Permeable-Phenotype (%) [1]: 0.81% and 0%
- Population Mitotic Cells (%) [1]: 90.78% and 89.9%
- Population Normal (%) [1]: 99.75% and 100%
- Population Pyknosed Nuclei (%) [1]: 35.43% and 76.74%
- Population Apoptotic (%) [2]: 13.38% and 23.23%
- Population Fragmented Nuclei (%) [2]: 2.88% and 3.98%
- Population Hoechst High Intensity Objects (%) [2]: 0.64% and 0%
- Population Membrane Permeable-Phenotype (%) [2]: 0%
- Population Mitotic Cells (%) [2]: 86.62% and 76.77%
- Population Normal (%) [2]: 99.36% and 100%
- Population Pyknosed Nuclei (%) [2]: 45.51% and 88.07%
- Population Tubulin-Different-Phenotype (%) [2]: 20.5% and 42.86%
- Total Cell Count [2]: 314 and 176
- Population Apoptotic (%) [3]: 7.44% and 13.04%
- Population Fragmented Nuclei (%) [3]: 1.55% and 3.01%
- Population Healthy Nuclei (%) [3]: 79.72% and 45.11%
- Population Hoechst High Intensity Objects (%) [3]: 0.15% and 0%
- Population Membrane Permeable-Phenotype (%) [3]: 0.78% and 0%
- Population Mitochondria Different-Phenotype (%) [3]: 15.34% and 13.33%
- Population Mitotic Cells (%) [3]: 92.56% and 86.96%
- Population Normal (%) [3]: 99.85% and 100%
- Population Pyknosed Nuclei (%) [3]: 18.73% and 51.88%
- Population Tubulin-Different-Phenotype (%) [3]: 9.13% and 10%
- Population Apoptotic (%) [4]: 21.74% and 18.6%
- Population Fragmented Nuclei (%) [4]: 2.16% and 2.65%
- Population Healthy Nuclei (%) [4]: 75.72% and 29.1%
- Population Hoechst High Intensity Objects (%) [4]: 0%
- Population Membrane Permeable-Phenotype (%) [4]: 2.22% and 7.27%
- Population Mitochondria Different-Phenotype (%) [4]: 39.37% and 32.73%
- Population Mitotic Cells (%) [4]: 78.26% and 81.4%
- Population Normal (%) [4]: 100%
- Population Tubulin-Different-Phenotype (%) [4]: 28.89% and 25.45%
- Total Cell Count [4]: 416 and 189
- Population Fragmented Nuclei (%) [5]: 3.92% and 2.35%
- Population Healthy Nuclei (%) [5]: 88.02% and 64.71%
- Population Hoechst High Intensity Objects (%) [5]: 0% and 0.58%
- Population Membrane Permeable-Phenotype (%) [5]: 3.68% and 0.91%
- Population Mitochondria Different-Phenotype (%) [5]: 13.1% and 22.73%
- Population Mitotic Cells (%) [5]: 93.46% and 80.36%
- Population Normal (%) [5]: 100% and 99.42%
- Population Apoptotic (%) [6]: 10.91% and 21.43%
- Population Fragmented Nuclei (%) [6]: 4.49% and 5.56%
- Population Healthy Nuclei (%) [6]: 86.38% and 55.56%
- Population Hoechst High Intensity Objects (%) [6]: 0% and 2.7%
- Population Membrane Permeable-Phenotype (%) [6]: 2.12% and 5%
- Population Mitochondria Different-Phenotype (%) [6]: 57.5% and 60%
- Population Mitotic Cells (%) [6]: 89.09% and 78.57%
- Population Normal (%) [6]: 100% and 97.3%

SMILES: Cl.Clc1cc2cc(c1)-c1cnn3ccc(nc13)NCCOCCO2
- Population Apoptotic (%) [1]: 7.52% and 9.38%
- Population Fragmented Nuclei (%) [1]: 1.41% and 6.41%
- Population Hoechst High Intensity Objects (%) [1]: 0%
- Population Membrane Permeable-Phenotype (%) [1]: 0.46% and 0%
- Population Mitochondria Different-Phenotype (%) [1]: 39.63% and 22.22%
- Population Mitotic Cells (%) [1]: 92.48% and 90.62%
- Population Normal (%) [1]: 100%
- Population Pyknosed Nuclei (%) [1]: 37.46% and 82.05%
- Total Cell Count [1]: 355 and 156
- Population Apoptotic (%) [2]: 20.33% and 8.33%
- Population Fragmented Nuclei (%) [2]: 2.02% and 1.83%
- Population Healthy Nuclei (%) [2]: 56.57% and 25%
- Population Hoechst High Intensity Objects (%) [2]: 0% and 0.61%
- Population Membrane Permeable-Phenotype (%) [2]: 1.19% and 2.44%
- Population Mitochondria Different-Phenotype (%) [2]: 35.71% and 26.83%
- Population Mitotic Cells (%) [2]: 79.67% and 91.67%
- Population Normal (%) [2]: 100% and 99.39%
- Population Pyknosed Nuclei (%) [2]: 41.41% and 73.17%
- Total Cell Count [2]: 297 and 165
- Population Apoptotic (%) [3]: 18.58% and 9.43%
- Population Fragmented Nuclei (%) [3]: 0.93% and 4.73%
- Population Hoechst High Intensity Objects (%) [3]: 0%
- Population Membrane Permeable-Phenotype (%) [3]: 1.19% and 0%
- Population Mitochondria Different-Phenotype (%) [3]: 17.58% and 22.86%
- Population Mitotic Cells (%) [3]: 81.42% and 90.57%
- Population Normal (%) [3]: 100%
- Population Tubulin-Different-Phenotype (%) [3]: 11.16% and 5.71%
- Population Apoptotic (%) [4]: 25.26% and 16.38%
- Population Fragmented Nuclei (%) [4]: 2.17% and 2.23%
- Population Healthy Nuclei (%) [4]: 72.01% and 32.96%
- Population Hoechst High Intensity Objects (%) [4]: 0%
- Population Membrane Permeable-Phenotype (%) [4]: 0.75% and 0%
- Population Mitochondria Different-Phenotype (%) [4]: 30.19% and 10.17%
- Population Mitotic Cells (%) [4]: 74.74% and 83.62%
- Population Normal (%) [4]: 100%
- Population Pyknosed Nuclei (%) [4]: 25.82% and 64.8%
- Population Tubulin-Different-Phenotype (%) [4]: 9.81% and 5.08%
- Total Cell Count [4]: 368 and 179
- Population Fragmented Nuclei (%) [5]: 3.48% and 1.96%
- Population Healthy Nuclei (%) [5]: 87.01% and 64.71%
- Population Hoechst High Intensity Objects (%) [5]: 0% and 0.97%
- Population Membrane Permeable-Phenotype (%) [5]: 5.92% and 3.03%
- Population Mitochondria Different-Phenotype (%) [5]: 15.1% and 25%
- Population Mitotic Cells (%) [5]: 97.71% and 83.82%
- Population Normal (%) [5]: 100% and 99.03%
- Population Apoptotic (%) [6]: 16.05% and 15.07%
- Population Fragmented Nuclei (%) [6]: 3.95% and 2.66%
- Population Healthy Nuclei (%) [6]: 86.64% and 69.58%
- Population Hoechst High Intensity Objects (%) [6]: 0.12% and 0.75%
- Population Membrane Permeable-Phenotype (%) [6]: 3.08% and 0%
- Population Mitochondria Different-Phenotype (%) [6]: 26.54% and 19.13%
- Population Mitotic Cells (%) [6]: 83.95% and 84.93%
- Population Normal (%) [6]: 99.88% and 99.25%
- Population Pyknosed Nuclei (%) [6]: 9.41% and 27.76%
